Experimental data: ChEMBL document CHEMBL1150803, “Absence of a universal mechanism of mitochondrial toxicity by nucleoside analogs” (Antimicrob Agents Chemother, 2007)

What was measured:
H9c2 [1] = assay: Toxicity in rat H9c2 cells assessed as induction of cell death at 50 uM after 12 days; settings: h9c2, 288 h
H9c2 [2] = assay: Toxicity against rat H9c2 cells assessed as elevation of lactate levels at 10 uM after 6 days by NAD+ reduction assay; settings: h9c2, 144 h
[3] = Toxicity against human HepG2/C3A cells assessed as effect on mitochondrial DNA copy numbers at 50 uM after 10 days; type: cell-based; settings: 240 h
In short: (§1)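 HepG2/C3A cells were grown in MEM with pyruvate and 10% FBS. Drug in PBS was replenished every 2 days for 4, 10 or 14 days. DNA was extracted and quantified by real-time SYBR Green PCR with 0.5 μM of each primer and 2 mM MgCl2. Output is the cytochrome b/pyruvate kinase gene copy ratio (mtDNA/nDNA), compared with time-matched control. Mean of three experiments.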

H9c2 [4] = assay: Toxicity against rat H9c2 cells assessed as elevation of lactate levels at 50 uM after 6 days by NAD+ reduction assay; settings: h9c2, 144 h
[5] = Toxicity against human HepG2/C3A cells assessed as increase in mitochondrial superoxide production at 50 uM by flow cytometry; type: cell-based
In short: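 Flask-grown cells were loaded with 5 μM MitoSOX Red in HBSS with Ca/Mg for 10 min at 37°C in the dark, trypsinized, and analyzed by flow cytometry (488 nm excitation, 530/30 emission). Result is the geometric mean fluorescence of 10,000 cells. HepG2 were sampled on days 4, 10 and 14; H9c2 on day 12. Compared with time-matched control.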

[6] = Toxicity against human HepG2/C3A cells assessed as inhibition of cell proliferation at 50 uM after 6 days by SRB assay; type: cell-based; settings: 144 h
In short: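 Cells were seeded at about 2,500 per well and exposed to drug for 6 days. They were fixed overnight at −10°C in methanol with 1% acetic acid, stained with 0.5% SRB in 1% acetic acid for 1 h at room temperature, and the dye eluted with 10 mM Tris pH 10. Result is dilution-adjusted absorbance at 540 nm, mean of three experiments.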

[7] = Toxicity in human HepG2/C3A cells assessed as induction of cell death at 50 uM after 14 days; type: cell-based; settings: 336 h
In short: (§2)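 LIVE/DEAD flow cytometry: harvested cells in PBS with 100 nM calcein AM and 8 μM ethidium homodimer 1, 30 min at 37°C in the dark, 488 nm excitation. After debris gating, dead cells are those high in ethidium homodimer and low in calcein, counted per 10,000 events. HepG2 were exposed 4, 10 or 14 days; H9c2 12 days. Compared with time-matched control.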

H9c2 [8] = assay: Toxicity against rat H9c2 cells assessed as effect on mitochondrial DNA copy numbers after 12 days; settings: h9c2, 288 h
[9] = Toxicity in human HepG2/C3A cells assessed as induction of cell death at 50 uM after 10 days; type: cell-based; settings: 240 h
In short: as §2

[10] = Toxicity against human HepG2/C3A cells assessed as elevation of lactate levels at 10 uM after 6 days by NAD+ reduction assay; type: cell-based; settings: 144 h
In short: (§3)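 Cells were seeded at about 2,500 per well and exposed 6 days; H9c2 were retinoic-acid-conditioned in 1% FBS. Medium was deproteinized with ice-cold 10% TCA. Lactate was read by LDH-catalyzed NAD+ reduction in 0.2 M glycine-hydrazine pH 9.2 with 0.6 mg/ml NAD+ and 17 U/ml LDH, 30 min at room temperature, absorbance 340 nm. Result is nmol/well normalized to SRB absorbance.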

[11] = Toxicity against human HepG2/C3A cells assessed as effect on mitochondrial DNA copy numbers at 50 uM after 4 days; type: cell-based; settings: 96 h
In short: as §1

[12] = Toxicity against human HepG2/C3A cells assessed as elevation of lactate levels at 50 uM after 6 days by NAD+ reduction assay; type: cell-based; settings: 144 h
In short: as §3

[13] = Toxicity in human HepG2/C3A cells assessed as induction of cell death at 10 uM after 4 days; type: cell-based; settings: 96 h
In short: as §2

H9c2 [14] = assay: Toxicity against rat H9c2 cells assessed as increase in mitochondrial superoxide production at 50 uM by flow cytometry; settings: h9c2, 50 µM
[15] = Toxicity in human HepG2/C3A cells assessed as induction of cell death at 50 uM after 4 days; type: cell-based; settings: 96 h
In short: as §2

[16] = Toxicity in human HepG2/C3A cells assessed as induction of cell death at 10 to 50 uM after 4 to 14 days; type: cell-based
In short: as §2

H9c2 [17] = assay: Toxicity against rat H9c2 cells assessed as inhibition of cell proliferation at 10 to 50 uM after 4 to 14 days by SRB assay; settings: h9c2, 50 µM
[18] = Toxicity against human HepG2/C3A cells assessed as reduction in mitochondrial DNA copy numbers at 10 uM after 4 to 14 days relative to control; type: cell-based; set-up: scale not given: the % may be the effect or the level left
In short: as §1

[19] = Toxicity against human HepG2/C3A cells assessed as reduction in mitochondrial DNA copy numbers at 50 uM after 4 to 14 days relative to control; type: cell-based; set-up: scale not given: the % may be the effect or the level left
In short: as §1

[20] = Toxicity against human HepG2/C3A cells assessed as metabolic alterations at 10 to 50 uM after 4 to 14 days by SRB assay; type: cell-based
H9c2 [21] = assay: Toxicity against rat H9c2 cells assessed as metabolic alterations at 10 to 50 uM after 4 to 14 days by SRB assay; settings: h9c2, 50 µM
[22] = Toxicity against human HepG2/C3A cells assessed as inhibition of cell proliferation at 10 to 50 uM after 6 days by SRB assay
H9c2 [23] = assay: Toxicity against rat H9c2 cells assessed as reduction in mitochondrial DNA copy numbers at 10 uM after 12 days relative to control; set-up: scale not given: the % may be the effect or the level left; settings: h9c2, 288 h
H9c2 [24] = assay: Toxicity in rat […] cells assessed as induction of cell death at 10 to 50 uM after 4 to 14 days
[25] = Toxicity against human […] cells assessed as reduction in mitochondrial DNA copy numbers at 0.5 ug/ml after 6 days relative to control; type: cell-based; set-up: scale not given: the % may be the effect or the level left; settings: hepg2/c3a, 144 h
[26] = Toxicity against human HepG2/C3A cells assessed as inhibition of cell proliferation at 0.5 ug/ml after 6 days by SRB assay; type: cell-based; settings: 144 h
In short: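 Cells were seeded at about 2,500/well in 12-well plates and cultured with 0.5 µg/ml EtBr for 6 days. They were fixed overnight in methanol with 1% acetic acid at −10°C and stained 1 h with 0.5% SRB. Bound dye was eluted with 10 mM Tris pH 10 and absorbance read at 540 nm. Three experiments were run.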

[27] = Toxicity against human HepG2/C3A cells assessed as reduction in mitochondrial DNA copy numbers at 0.5 ug/ml after 10 days relative to control; type: cell-based; set-up: scale not given: the % may be the effect or the level left; settings: 240 h
In short: (§4)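 DNA was extracted after 0.5 µg/ml EtBr exposure: H9c2 at 12 days (pre-kept 7 days in 1% FBS plus 10 nM retinoic acid), HepG2/C3A at 4, 10 and 14 days. SYBR real-time PCR used 0.5 µM primers and 2 mM MgCl2. Copy numbers came from purified-product standards, reported as cytochrome b/pyruvate kinase ratio versus control.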

[28] = Toxicity in human HepG2/C3A cells assessed as cell viability at 0.5 ug/ml after 10 days; type: cell-based
In short: (§5)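 HepG2/C3A cells were cultured with 0.5 µg/ml EtBr for 10 or 14 days. Harvested cells were stained with 100 nM calcein AM and 8 µM ethidium homodimer 1 for 30 min at 37°C in the dark, then analysed by flow cytometry at 488-nm excitation. Dead cells (high ethidium homodimer, low calcein) were counted per 10,000 events after debris gating.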

[29] = Toxicity in human HepG2/C3A cells assessed as cell viability at 0.5 ug/ml after 14 days; type: cell-based
In short: as §5

[30] = Toxicity against human HepG2/C3A cells assessed as reduction in mitochondrial DNA copy numbers at 0.5 ug/ml after 14 days relative to control; type: cell-based; set-up: scale not given: the % may be the effect or the level left; settings: 336 h
In short: as §4

[31] = Toxicity against human HepG2/C3A cells assessed as increase in mitochondrial superoxide production at 0.5 ug/ml after 4 to 14 days by flow cytometry; type: cell-based
In short: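 HepG2/C3A cells were cultured in MEM with 10% FBS with 0.5 µg/ml EtBr for 4, 10 and 14 days, with medium changed every 2 days. Attached cells were loaded with 5 µM MitoSOX Red in HBSS with Ca/Mg for 10 min at 37°C in the dark, then trypsinised. Flow cytometry used 488-nm excitation and 530/30 emission; the value is the geometric mean fluorescence of 10,000 cells.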

[32] = Toxicity against human HepG2/C3A cells assessed as reduction in mitochondrial DNA copy numbers at 0.5 ug/ml after 4 days relative to control; type: cell-based; set-up: scale not given: the % may be the effect or the level left; settings: 96 h
In short: as §4

[33] = Toxicity against human HepG2/C3A cells assessed as elevation of lactate levels at 0.5 ug/ml after 6 days by NAD+ reduction assay; type: cell-based; settings: 144 h
In short: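 Cells were exposed to 0.5 µg/ml EtBr for 6 days in 12-well plates seeded at about 2,500 cells/well, with drug in PBS replenished at medium changes. Medium was deproteinised with TCA. Lactate was measured as NADH at 340 nm after 30 min at room temperature in glycine-hydrazine buffer pH 9.2 with NAD+ and lactate dehydrogenase. Results are nmol/well normalised to SRB absorbance, from three experiments.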

[34] = Toxicity against human HepG2/C3A cells assessed as reduction in mitochondrial DNA copy numbers at 1 uM after 4 days relative to control; type: cell-based; set-up: scale not given: the % may be the effect or the level left; settings: 96 h
In short: as §1

H9c2 [35] = assay: Toxicity in rat H9c2 cells assessed as effect on cell viability at 5 uM after 6 days; settings: h9c2, 144 h
[36] = Toxicity against human HepG2/C3A cells assessed as reduction in mitochondrial DNA copy numbers at 5 uM after 4 days relative to control; type: cell-based; set-up: scale not given: the % may be the effect or the level left; settings: 96 h
In short: as §1

H9c2 [37] = assay: Toxicity against rat H9c2 cells assessed as reduction in mitochondrial DNA copy numbers at 1 to 5 uM after 12 days relative to control; settings: h9c2, 288 h
[38] = Toxicity against human HepG2/C3A cells assessed as reduction in mitochondrial DNA copy numbers at 1 uM after 14 days relative to control; type: cell-based; set-up: scale not given: the % may be the effect or the level left; settings: 336 h
In short: as §1

[39] = Toxicity against human HepG2/C3A cells assessed as reduction in mitochondrial DNA copy numbers at 5 uM after 14 days relative to control; type: cell-based; set-up: scale not given: the % may be the effect or the level left; settings: 336 h
In short: as §1

H9c2 [40] = assay: Toxicity in rat H9c2 cells assessed as effect on cell viability at 1 to 5 uM after 12 days; settings: h9c2, 288 h
[41] = Toxicity against human HepG2/C3A cells assessed as induction of cell death at 5 uM after 14 days; type: cell-based; settings: 336 h
In short: as §2

For `Cc1cn([C@H]2C[C@H](N=[N+]=[N-])[C@@H](CO)O2)c(=O)[nH]c1=O` [ZIDOVUDINE], the Activity (H9c2 [1]) was “Non-toxic”, the Activity (H9c2 [2]) was “Toxic” and the Activity [3] was “Toxic”. The Activity (H9c2 [4]) was “Toxic”, the Activity [5] was “Toxic” and the Activity [6] was “Toxic”. For the same molecule, the Activity [7] was “Toxic”, the Activity (H9c2 [8]) was “Non-toxic” and the Activity [9] was “Toxic”. For the same molecule, the Activity [10] was “Toxic”, the Activity [11] was “Toxic” and the Activity [12] was “Toxic”. The Activity [13] was “Toxic”, the Activity (H9c2 [14]) was “Non-toxic” and the Activity [15] was “Toxic”.

In the case of `O=c1[nH]cnc2c1ncn2[C@H]1CC[C@@H](CO)O1` [DIDANOSINE], the Activity [16] is reported as “Non-toxic”, the Activity (H9c2 [17]) is reported as “Non-toxic” and the Activity [18] is reported as 80%. The Activity [19] was 50%, the Activity [20] was “Non-toxic” and the Activity (H9c2 [21]) was “Non-toxic”. For the same molecule, the Activity [22] was “Non-toxic”, the Activity (H9c2 [23]) was 60% and the Activity (H9c2 [24]) was “Non-toxic”.

With `CC[n+]1c(-c2ccccc2)c2cc(N)ccc2c2ccc(N)cc21.[Br-]` [HOMIDIUM BROMIDE] the Activity [25] was 16%, the Activity [26] was “Toxic” and the Activity [27] was 10%. For the same molecule, the viability at 240 h, 0.5 ug/ml [28] was > 80%, the viability at 336 h, 0.5 ug/ml [29] was > 80% and the Activity [30] was 4%. For the same molecule, the Activity [31] was “Toxic”, the Activity [32] was 16% and the Activity [33] was “Toxic”.

For `Nc1ccn([C@H]2CC[C@@H](CO)O2)c(=O)n1` [ZALCITABINE], the Activity [34] was 15%, the Activity (H9c2 [35]) was “Non-toxic” and the Activity [36] was 11%. For the same molecule, the Activity (H9c2 [37]) was “Non-toxic”, the Activity [6] was “Non-toxic” and the Activity [38] was 1%. The Activity [39] was 1%, the Activity (H9c2 [40]) was “Non-toxic” and the Activity [41] was “Toxic”.
